Activity calls are given as the source filed them. The calls are words filed in the database; no cut-off is given here.
Columns and labels:
Leishmania donovani [1] = experiment: Antileishmanial activity against amastigote stage of Leishmania donovani MHOM/IN/80/Dd8 harboring luciferase gene infected in mouse J774 cells assessed as parasite growth inhibition at 25 uM incubated for 72 hrs by Steady-Glo reagent based luciferase assay; format: functional; conditions: MHOM/IN/80/Dd8, J774
Procedure, shortened: (§1)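 J774 murine macrophages, 4 × 10⁴ cells/well in RPMI with 10% FBS for 24 h, are infected for 24 h at 37 °C, 5% CO₂ with stationary-phase luciferase-transfected L. donovani Dd8 promastigotes at a 1:8 macrophage:parasite ratio. Compounds are dissolved in DMSO. Luminescence is read after Steady-Glo is added in PBS. IC₅₀ is taken from a four-parameter Hill nonlinear regression. Miltefosine is the reference.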

Leishmania donovani [2] = experiment: Induction of apoptosis in Leishmania donovani MHOM/IN/80/Dd8 promastigotes assessed as early apoptotic cells at 50 uM measured after 24 hrs by Alexa fluor488-AnnexinV/PI staining based FACSCalibur flow cytometry analysis (reference value: 10.3%); format: functional
Leishmania donovani [3] = experiment: Antileishmanial activity against log phase of Leishmania donovani MHOM/IN/80/Dd8 promastigotes assessed as reduction in cell viability at 25 uM incubated for 72 hrs by MTT assay; format: functional
Procedure, shortened: (§2)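 Log-phase luciferase-transfected L. donovani Dd8 promastigotes (M199 + 10% FBS, 24 °C) treated with compounds at 25 and 50 µM in DMSO, with 0.1% DMSO vehicle control. After 72 h, MTT added 4 h. Formazan dissolved in DMSO, read at 570 nm. Percent inhibition reported as mean ± SD of at least three independent experiments in replicate.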

Leishmania donovani [4] = experiment: Induction of apoptosis in Leishmania donovani MHOM/IN/80/Dd8 promastigotes assessed as late apoptotic cells at 50 uM measured after 72 hrs by Alexa fluor488-AnnexinV/PI staining based FACSCalibur flow cytometry analysis (reference value: 0.7%); format: functional
Leishmania donovani [5] = experiment: Induction of apoptosis in Leishmania donovani MHOM/IN/80/Dd8 promastigotes assessed as late apoptotic cells at 50 uM measured after 24 hrs by Alexa fluor488-AnnexinV/PI staining based FACSCalibur flow cytometry analysis (reference value: 0.7%); format: functional
Leishmania donovani [6] = experiment: Induction of apoptosis in Leishmania donovani MHOM/IN/80/Dd8 promastigotes assessed as DNA fragmentation by measuring bright green coloured positive apoptotic nuclei at 50 uM incubated for 72 hrs by TUNEL staining based confocal microscopic analysis; format: functional, organism-based
Procedure, shortened: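 Log-phase promastigotes treated with 50 µM for 72 h, washed, adhered to poly-L-lysine slides and fixed in 4% paraformaldehyde. Permeabilized in ice-cold 70% ethanol 30 min. Labeled with TdT/BrdUTP 60 min at 37 °C, then Alexa Fluor 488 anti-BrdU 30 min and PI/RNase A 30 min. Imaged by confocal microscopy; vehicle was 0.1% DMSO.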

Leishmania donovani [7] = experiment: Antileishmanial activity against amastigote stage of Leishmania donovani MHOM/IN/80/Dd8 harboring luciferase gene infected in mouse J774 cells assessed as parasite growth inhibition by Giemsa staining based analysis; format: functional, organism-based; conditions: time 12-72 hrs, TDE = time-dependent effect
Procedure, shortened: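 J774 macrophages are infected for 24 h with stationary-phase luciferase-transfected Dd8 promastigotes at a 1:8 ratio in chamber slides. After compound treatment, cells are fixed and Giemsa-stained, and intracellular amastigotes are counted by microscopy.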

Leishmania donovani [8] = experiment: Induction of mitochondrial membrane potential dysfunction in Leishmania donovani MHOM/IN/80/Dd8 promastigotes assessed as cells with mitochondrial depolarization at IC50 incubated for 72 hrs by JC1 staining based flow cytometry (reference value: 6.6%); format: functional
Procedure, shortened: (§3)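 Promastigotes (1 × 10^6 cells/mL) exposed to 50 µM for 24–72 h, or to IC50 for 72 h. CCCP (50 µM final) served as depolarization positive control. Cells washed, stained with JC-1 (2 µM final) 30 min at 37 °C, 5% CO2. Red-to-green fluorescence shift measured by flow cytometry.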

Leishmania donovani [9] = experiment: Antileishmanial activity against Leishmania donovani MHOM/IN/80/Dd8 infected in BALB/c mouse assessed as reduction in intracellular amastigote burden in spleen at 50 mg/kg, ip for 5 days and measured at 1 week post-treatment by Giemsa staining based assay relative to control; format: functional; conditions: MHOM/IN/80/Dd8, ip, 288 h, time 12 day
Procedure, shortened: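 Female BALB/c mice (20–25 g), 5/group, infected iv with 2 × 10^7 stationary-phase L. donovani promastigotes. Infection confirmed at 2 wk, then 50 mg/kg ip daily for 5 consecutive days. Vehicle was 5% DMSO. Sacrificed day 7 post-treatment. Giemsa-stained liver/spleen impression smears counted as amastigotes/1000 nucleated cells, expressed as LDU (amastigotes per nucleated cell × organ weight in mg), compared with untreated infected controls.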

Leishmania donovani [10] = experiment: Antileishmanial activity against amastigote stage of Leishmania donovani MHOM/IN/80/Dd8 harboring luciferase gene infected in mouse J774 cells assessed as parasite killing incubated for 72 hrs by Steady-Glo reagent based luciferase assay; format: functional, organism-based; conditions: dose 3.12-50 µM; procedure, shortened: as §1
Splenocyte [11] = experiment: Immunomodulatory activity in BALB/c mouse infected with Leishmania donovani amastigotes assessed as decrease in TGF-beta level in splenocytes supernatants at 50 mg/kg, ip for 5 days; format: functional, organism-based; conditions: time 5.0 day
Leishmania donovani [12] = experiment: Induction of mitochondrial membrane potential dysfunction in Leishmania donovani MHOM/IN/80/Dd8 promastigotes assessed as cells with mitochondrial depolarization at 50 uM incubated for 24 hrs by JC1 staining based flow cytometry (reference value: 3.63%); format: functional; procedure, shortened: as §3
Splenocyte [13] = experiment: Immunomodulatory activity in BALB/c mouse infected with Leishmania donovani amastigotes assessed as decrease in IL-10 level in splenocytes supernatants at 50 mg/kg, ip for 5 days; format: functional, organism-based; conditions: time 5.0 day
Leishmania donovani [14] = experiment: Antileishmanial activity against log phase of Leishmania donovani MHOM/IN/80/Dd8 promastigotes assessed as reduction in cell viability at 50 uM incubated for 72 hrs by MTT assay; format: functional; procedure, shortened: as §2
Leishmania donovani [15] = experiment: Induction of apoptosis in Leishmania donovani MHOM/IN/80/Dd8 promastigotes assessed as early apoptotic cells at 50 uM measured after 72 hrs by Alexa fluor488-AnnexinV/PI staining based FACSCalibur flow cytometry analysis (reference value: 10.3%); format: functional
Leishmania donovani [16] = experiment: Induction of apoptosis in Leishmania donovani MHOM/IN/80/Dd8 promastigotes assessed as early apoptotic cells at 50 uM measured after 48 hrs by Alexa fluor488-AnnexinV/PI staining based FACSCalibur flow cytometry analysis (reference value: 10.3%); format: functional
Splenocyte [17] = experiment: Immunomodulatory activity in BALB/c mouse infected with Leishmania donovani amastigotes assessed as increase in IFN-gamma level in splenocytes supernatants at 50 mg/kg, ip for 5 days; format: functional, organism-based; conditions: time 5.0 day
[18] = Cytotoxicity against mouse J774 cells assessed as reduction in cell viability incubated for 72 hrs by MTT assay; format: cell-based
Procedure, shortened: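 J774 macrophages seeded at 1 × 10^5 cells/well overnight, then exposed to graded concentrations (7.81–500 µM) for 72 h at 37 °C, 5% CO2. MTT (5 mg/mL) added for 2 h, formazan solubilized in DMSO and read at 570 nm. CC50 taken as 50% viability loss relative to untreated cells.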

Leishmania donovani [19] = experiment: Induction of mitochondrial membrane potential dysfunction in Leishmania donovani MHOM/IN/80/Dd8 promastigotes assessed as cells with mitochondrial depolarization at 50 uM incubated for 72 hrs by JC1 staining based flow cytometry (reference value: 3.63%); format: functional

With N#Cc1c(N2CCN(c3ccccc3O)CC2)cc(-c2ccccc2)oc1=O the inhibition at 25 µM (Leishmania donovani [1]) was 84.2%, the Activity (Leishmania donovani [2]) was 15.4% and the inhibition at 25 µM (Leishmania donovani [3]) was 82.7%. For the same compound, the Activity (Leishmania donovani [4]) was 13.1%, the Activity (Leishmania donovani [5]) was 1.2% and the Activity (Leishmania donovani [6]) was “Active”. For the same compound, the Activity (Leishmania donovani [7]) was “Tde”, the Activity (Leishmania donovani [8]) was 22.9% and the inhibition in vivo at 50 mg/kg (Leishmania donovani [9]) was 56.9%. The Activity (Leishmania donovani [10]) was “Dose-Dependent Effect”, the Activity (Splenocyte [11]) was “inactive” and the Activity (Leishmania donovani [12]) was 32.9%. The Activity (Splenocyte [13]) was “inactive”, the inhibition at 50 µM (Leishmania donovani [14]) was 85.2% and the Activity (Leishmania donovani [15]) was 41.4%. The Activity (Leishmania donovani [16]) was 39.1%, the Activity (Splenocyte [17]) was “inactive” and the CC50 at 72 h [18] was 351 µM. It also gave an Activity (Leishmania donovani [19]) of 86.9%.
